Reference: ChEMBL document CHEMBL1150422, “Diarylmethyloxime and hydrazone derivatives with 5-indolyl moieties as potent inhibitors of tubulin polymerization” (Bioorg Med Chem, 2008)

Experiments:
A549 = test: Cytotoxicity against human A549 cells after 72 hrs by XTT method; format: functional, cell-based; details: A549, 72 h
HT-29 = test: Cytotoxicity against human HT29 cells after 72 hrs by XTT method; format: functional, cell-based; details: HT-29, 72 h
Method in brief: (§1)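 Cells were seeded in exponential growth per well: HeLa 1.5 × 10³, HT-29 3 × 10³, A-549 5 × 10³, HL-60 3 × 10³. Adherent lines were left to attach for 24 h at 37 °C in 5% CO₂. Cells were exposed to a range of compound concentrations for 72 h. XTT/PMS reagent was then added for 4 h, and absorbance was read at 490 nm against a 655 nm reference. IC50 is the concentration giving 50% inhibition of proliferation.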

Bos taurus [1] = species: Bos taurus; test: Inhibition of calf brain tubulin polymerization at 20 uM after 20 mins
Method in brief: (§2)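 Microtubule protein (1.0 mg/mL) in 0.1 M MES, 1 mM EGTA, 1 mM MgCl₂, 1 mM β-ME, 1.5 mM GTP, pH 6.7 was preincubated with ligand for 30 min at 20 °C, then cooled on ice for 10 min. Assembly was triggered by moving from 4 °C to 37 °C. Inhibition was measured turbidimetrically at 450 nm after 20 min against a no-ligand control.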

HL-60 = test: Cytotoxicity against human HL60 cells after 72 hrs by XTT method; format: functional, cell-based; details: HL-60, 72 h; method in brief: as §1
HeLa = test: Cytotoxicity against human HeLa cells after 72 hrs by XTT method; format: functional, cell-based
Bos taurus [2] = species: Bos taurus; test: Inhibition of calf brain tubulin polymerization at 30 uM after 20 mins; method in brief: as §2
[3] = Inhibition of calf brain tubulin polymerization after 20 mins; parameters: species or system Bos taurus
Method in brief: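 Turbidity at 450 nm was followed using 1.0 mg/mL microtubule protein in 0.1 M MES, 1 mM EGTA, 1 mM MgCl₂, 1 mM β-ME, 1.5 mM GTP, pH 6.7, with a ligand-free control. Samples were preincubated for 30 min at 20 °C, iced for 10 min, and assembly was started by shifting from 4 °C to 37 °C. IC50 was read graphically at 20 min. At least two independent experiments used different protein preparations.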

Bos taurus [4] = species: Bos taurus; test: Inhibition of calf brain tubulin polymerization at 40 uM after 20 mins; method in brief: as §2

Row | inhibition (Bos taurus [1]) [%] | inhibition (Bos taurus [2]) [%] | IC50 [3] [nM] | inhibition (Bos taurus [4]) [%] | Compound | IC50 (A549) [nM] | IC50 (HT-29) [nM] | IC50 (HL-60) [nM] | IC50 (HeLa) [nM]
1 | 54 | – | – | – | CCn1ccc2cc(/C(=N/OC(C)=O)c3cc(OC)c(OC)c(OC)c3)ccc21 | > 10000 | > 10000 | > 1000 | > 10000
2 | 23 | – | – | – | COc1cc(/C(=N\O)c2ccc3c(ccn3C)c2)cc(OC)c1OC | – | – | – | –
3 | – | 14 | – | – | COc1cc(/C(=N/NC(C)=O)c2ccc3c(ccn3C)c2)cc(OC)c1OC | > 10000 | – | > 1000 | 2300
4 | 86 | – | 18000 | – | COc1cc(C(O)c2ccc3c(ccn3C)c2)cc(OC)c1OC (stereo unspecified) | > 10000 | > 1000 | > 10000 | > 1000
5 | 42 | – | – | – | CCn1ccc2cc(C(O)c3cc(OC)c(OC)c(OC)c3)ccc21 (stereo unspecified) | > 10000 | > 1000 | > 10000 | > 1000
6 | – | 35 | – | – | COc1cc(/C(=N/N)c2ccc3c(ccn3C)c2)cc(OC)c1OC | – | – | > 10000 | –
7 | 41 | – | – | – | COc1cc(C(OC(C)=O)c2ccc3c(ccn3C)c2)cc(OC)c1OC (stereo unspecified) | > 10000 | 260 | 240 | 6.4
8 | 0 | – | – | – | CCn1ccc2cc(C(OC(C)=O)c3cc(OC)c(OC)c(OC)c3)ccc21 (stereo unspecified) | > 10000 | > 1000 | > 10000 | > 1000
9 | 26 | – | – | – | CCn1ccc2cc(/C(=N\OC(C)=O)c3cc(OC)c(OC)c(OC)c3)ccc21 | > 10000 | > 1000 | > 1000 | > 1000
10 | 87 | – | 5900 | – | CCn1ccc2cc(/C(=N\O)c3cc(OC)c(OC)c(OC)c3)ccc21 | > 10000 | > 1000 | > 1000 | > 1000
11 | 97 | – | 2500 | – | COc1ccc(C(=O)c2cc(OC)c(OC)c(OC)c2)cc1O [PHENSTATIN] | 300 | 30 | 1800 | 30
12 | – | 82 | 1800 | – | COc1cc(/C(=N/O)c2ccc3c(ccn3C)c2)cc(OC)c1OC | > 10000 | 330 | 110 | 360
13 | 38 | – | – | – | COc1cc(/C(=N/OC(C)=O)c2ccc3c(ccn3C)c2)cc(OC)c1OC | – | – | > 10000 | –
14 | – | – | 7900 | 98 | COc1cc(C(=O)c2ccc3c(ccn3C)c2)cc(OC)c1OC | 120 | – | – | 34
15 | 41 | – | – | – | COc1cc(/C(=N\OC(C)=O)c2ccc3c(ccn3C)c2)cc(OC)c1OC | – | – | > 10000 | –
16 | 20 | – | – | – | CN/N=C(/c1cc(OC)c(OC)c(OC)c1)c1ccc2c(ccn2C)c1 | > 1000 | > 1000 | > 1000 | > 1000
17 | 10 | – | – | – | COc1cc(/C(=N/OC(=O)OC(C)(C)C)c2ccc3c(ccn3C)c2)cc(OC)c1OC | > 10000 | > 1000 | > 1000 | > 1000
18 | – | 7 | – | – | CCn1ccc2cc(/C(=N\N)c3cc(OC)c(OC)c(OC)c3)ccc21 | > 10000 | > 1000 | > 1000 | > 1000
19 | 95 | – | 5700 | – | CCn1ccc2cc(C(=O)c3cc(OC)c(OC)c(OC)c3)ccc21 | 140 | – | 34 | 16
20 | 17 | – | – | – | COc1cc(/C(=N\OC(=O)OC(C)(C)C)c2ccc3c(ccn3C)c2)cc(OC)c1OC | > 1000 | > 1000 | > 1000 | > 1000

Row | Compound | inhibition (Bos taurus [1]) [%] | inhibition (Bos taurus [2]) [%] | IC50 [3] [nM] | inhibition (Bos taurus [4]) [%] | IC50 (A549) [nM] | IC50 (HT-29) [nM] | IC50 (HL-60) [nM] | IC50 (HeLa) [nM]
21 | COc1ccc(/C=C\c2cc(OC)c(OC)c(OC)c2)cc1O [COMBRETASTATIN A4] | – | – | 3000 | – | – | 2 | – | –
